Assay results pooled from the literature.
Lines come from different studies, so protocols differ.
Target: Homeodomain-interacting protein kinase 4 (HIPK4, Homo sapiens, UniProt Q8NE63)
Residues used in one study (Q8NE63 1-616): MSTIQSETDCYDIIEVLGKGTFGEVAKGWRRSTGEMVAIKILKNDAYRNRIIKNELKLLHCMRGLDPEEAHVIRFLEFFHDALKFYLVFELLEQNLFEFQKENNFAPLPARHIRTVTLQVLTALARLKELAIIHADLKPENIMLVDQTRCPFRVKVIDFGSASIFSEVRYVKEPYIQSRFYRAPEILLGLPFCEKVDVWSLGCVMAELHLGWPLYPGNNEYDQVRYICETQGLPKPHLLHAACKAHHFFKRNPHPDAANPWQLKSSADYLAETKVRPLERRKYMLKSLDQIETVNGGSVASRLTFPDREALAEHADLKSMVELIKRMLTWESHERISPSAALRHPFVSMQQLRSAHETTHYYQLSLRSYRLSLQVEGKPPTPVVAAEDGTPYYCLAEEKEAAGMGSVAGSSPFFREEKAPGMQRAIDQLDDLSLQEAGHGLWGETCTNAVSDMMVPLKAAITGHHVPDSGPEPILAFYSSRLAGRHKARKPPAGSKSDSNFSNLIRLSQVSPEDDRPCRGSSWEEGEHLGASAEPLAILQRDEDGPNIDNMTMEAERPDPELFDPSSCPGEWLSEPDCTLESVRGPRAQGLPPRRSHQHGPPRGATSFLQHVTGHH

Compound	effect on	action	technique	tested at	measurement	result
O=C(O)c1ccc2c(c1)nc(Nc1ccc3ccccc3c1)c1ncncc12	enzyme activity	inhibitor	radiometric	1 µM	remaining activity	109%
CCOc1cc(-c2nncn2C)ccc1Nc1ncc2cc(C)nc(NCC(C)(C)C)c2n1	enzyme activity	inhibitor	FRET	1 µM	inhibition	< 15%
COc1cc2c(N3CCN(C(=O)Nc4ccc(OC(C)C)cc4)CC3)ncnc2cc1OCCCN1CCCCC1	cell-free assay	–	–	0.5 µM	remaining signal	99.5%
CS(=O)(=O)c1cc(C2(NC(=O)c3cncc4c3cnn4-c3ccc(F)cc3)CC2)ccn1	cell-free assay	–	competition with immobilised ligand	1 µM	remaining binding	100%
O=C(O)c1ccc2c(c1)nc(Nc1cccc(F)c1)c1ncncc12	enzyme activity	inhibitor	radiometric	1 µM	remaining activity	52%
COc1cc2ncnc(Nc3ccc(Oc4ccccc4)cc3C)c2cc1OC	enzyme activity	inhibitor	–	1 µM	inhibition	4%
CC(=O)c1c(NS(C)(=O)=O)c2cc(-c3ccc(Cl)cc3)c(-c3ccc(Cl)cc3Cl)nc2n(C)c1=O	cell-free assay	–	competition with immobilised ligand	1 µM	remaining binding	93%
N#CCCc1ccc2c(c1)-c1[nH]c3ccc([N+](=O)[O-])cc3c1CC(=O)N2	cell-free assay	–	–	0.5 µM	remaining signal	113%
CCC(=O)N[C@@H]1CC[C@H](C(=O)N(C)c2ccc(-c3nc4ccccc4o3)cc2)C1	cell-free assay	–	competition with immobilised ligand	1 µM	remaining binding	100%
O=C1Nc2ccc(Cl)cc2C1=Cc1cc(Cl)c(O)c(Cl)c1	cell-free assay	–	–	0.5 µM	remaining signal	88.4%
CS(=O)(=O)N1CCCC(NC(=O)[C@H](CCC2CCCCC2)NC(=O)c2ccc(CNC(=O)c3cnc4ccccn34)cc2)C1 (some centres unmarked)	cell-free assay	–	competition with immobilised ligand	0.1 µM	remaining binding	88%
O=C(O)c1ccc2c(c1)nc(NCc1ccccc1)c1ccncc12	enzyme activity	inhibitor	radiometric	1 µM	remaining activity	33%
Cc1ccc(NC(=O)c2ccc(CN3CCN(C)CC3)cc2)cc1Nc1nc(-c2cccnc2)cs1	cell-free assay	–	–	0.5 µM	remaining signal	101%
O=C(O)c1ccc2c(c1)nc(Nc1ccc(F)c(Cl)c1)c1ncncc12	enzyme activity	inhibitor	radiometric	1 µM	remaining activity	6%
CCCOc1ccc([C@@H]2[C@@H](C(=O)O)[C@H](c3ccc4c(c3)OCO4)CN2CC(=O)Nc2c(CC)cccc2CC)cc1	cell-free assay	–	competition with immobilised ligand	1 µM	remaining binding	65%
O=C(O)c1ccc2c(c1)nc(NCCc1cccc(Cl)c1)c1ccncc12	enzyme activity	inhibitor	radiometric	1 µM	remaining activity	47%
O=C(Nc1cnn(-c2csc(C(=O)NC3COC3)c2)c1)Nc1c(F)cccc1Cl	enzyme activity	inhibitor	–	5 µM	remaining activity	111%
CNC(=O)Nc1ccc2c(c1)CC[C@@]21OC(=O)N(CC(=O)N(Cc2ccc(F)cc2)[C@@H](C)C(F)(F)F)C1=O	cell-free assay	–	competition with immobilised ligand	1 µM	remaining binding	97%
O=C(O)c1ccc2c(c1)nc(Nc1ccc3ccccc3c1)c1ccncc12	enzyme activity	inhibitor	radiometric	1 µM	remaining activity	-10%
CCCS(=O)(=O)Nc1ccc(F)c(C(=O)c2c[nH]c3ncc(-c4ccc(Cl)cc4)cc23)c1F	enzyme activity	inhibitor	–	1 µM	inhibition	< 10%
